From ChEMBL document CHEMBL1144702, “Synthesis and structure-activity relationship studies on tryprostatin A, an inhibitor of breast cancer resistance protein” (Bioorg Med Chem, 2008)
The source made the active and inactive calls. No cut-off for these calls is given here.

What was measured:
[1] = Antiproliferative activity against mouse tsFT210 cells after 48 hrs by WST-8 assay; type: functional, cell-based; details: tsFT210, 48 h
Method in brief: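 tsFT210 cells (temperature-sensitive cdc2 mutant from mouse mammary carcinoma FM3A), kept in RPMI 1640 with 10% fetal calf serum at 32 °C; exponentially growing cells exposed to compound at 32 °C for 48 h, then WST-8 added for 4 h at 37 °C; absorbance at 450 nm read to estimate cell number; IC50 reported.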

[2] = Cell cycle arrest in mouse tsFT210 cells assessed as accumulation at G1 phase at 100 uM after 18 hrs by flow cytometry; type: functional, cell-based
Method in brief: (§1)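 Synchronous-culture assay: tsFT210 cells seeded at 1x10^5 cells/mL, preincubated 1 h at 32 °C, then incubated with compound 18 h at 32 °C; morphology checked by microscopy; DNA content by flow cytometry after staining with 50 μg/mL propidium iodide, 0.1% sodium citrate, 0.2% NP-40; nuclei/chromosomes stained with Hoechst 33258 after KCl swelling and Carnoy fixation.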

[3] = Inhibition of tubulin polymerization in presence of microtubule-associated proteins
Method in brief: (§2)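 Tubulin containing MAPs in PME buffer (100 mM PIPES pH 6.9, 2 mM EGTA, 1 mM MgSO4) with GTP and drug in DMSO, tubulin added last; 37 °C, absorbance change at 351 nm over 10 min. Drug concentration varied across runs for delta absorbance versus concentration curves; colchicine standard curves made for each tubulin batch.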

PC-3 [4] = assay: Cytotoxicity against human PC3 cells at 100 uM after 72 hrs by Cell Titer 96 Aqueous Non-Radioactive assay; type: functional; details: PC-3, 72 h, read-out: Inhibition
Method in brief: (§3)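 MCF7, NCI-H520 or PC-3 cells (RPMI-1640, 10% FBS) plated 1 × 10^4/well, 24 h at 37 °C, exposed 72 h to drug at 10 or 100 μM in DMSO or EtOH vehicle (controls usually 0.2%). Survival by MTS/PMS formazan absorbance at 490 nm, plate blank subtracted, as percent of vehicle wells; quadruplicate; etoposide or m-AMSA positive controls.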

[5] = Cytotoxicity against human H520 cells at 100 uM after 72 hrs by Cell Titer 96 Aqueous Non-Radioactive assay; type: functional; details: NCI-H520, 72 h, read-out: Inhibition; method in brief: as §3
CCRF-CEM = assay: Cytotoxicity against human CCRF-CEM cells; type: functional
MCF7 [6] = assay: Cytotoxicity against human MCF7 cells at 10 uM after 72 hrs by Cell Titer 96 Aqueous Non-Radioactive assay; type: functional; details: MCF7, 72 h, read-out: Inhibition; method in brief: as §3
BT-549 = assay: Cytotoxicity against human BT549 cells; type: functional
LOX IMVI = assay: Cytotoxicity against human LOX IMVI cells; type: functional
[7] = Cytotoxicity against human H520 cells at 10 uM after 72 hrs by Cell Titer 96 Aqueous Non-Radioactive assay; type: functional; details: NCI-H520, 72 h, read-out: Inhibition; method in brief: as §3
DU-145 = assay: Cytotoxicity against human DU145 cells; type: functional
K562 = assay: Cytotoxicity against human K562 cells; type: functional
EKVX = assay: Cytotoxicity against human EKVX cells; type: functional
UO-31 = assay: Cytotoxicity against human UO31 cells; type: functional
[8] = Inhibition of tubulin polymerization in presence of microtubule-associated proteins at 60 uM; method in brief: as §2
MOLT-4 = assay: Cytotoxicity against human MOLT4 cells; type: functional
SR = assay: Cytotoxicity against human SR cells; type: functional
HT-29 = assay: Cytotoxicity against human HT29 cells; type: functional
RPMI-8226 = assay: Cytotoxicity against human RPMI8226 cells; type: functional
IGROV-1 = assay: Cytotoxicity against human IGROV1 cells; type: functional
[9] = Cytotoxicity against human HL60 (TB) cells; type: functional; details: HL-60
MCF7 [10] = assay: Cytotoxicity against human MCF7 cells after 72 hrs by Cell Titer 96 Aqueous Non-Radioactive assay; type: functional; details: MCF7, 72 h
Method in brief: (§4)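 MCF7, NCI-H520 and PC-3 cells in RPMI-1640 + 10% FBS, 2 mM L-glutamine, 0.1 mM non-essential amino acids; 1 × 10^4 cells/well, 24 h at 37 °C, then drug in DMSO or EtOH (<1%) for 72 h. Cells under 50% survival at 100 μM retested over further concentrations for GI50. MTS/PMS read at 490 nm, blank subtracted, versus vehicle wells; quadruplicate or more.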

COLO 205 = assay: Cytotoxicity against human COLO205 cells; type: functional
PC-3 [11] = assay: Cytotoxicity against human PC3 cells after 72 hrs by Cell Titer 96 Aqueous Non-Radioactive assay; type: functional; details: PC-3, 72 h; method in brief: as §4
PC-3 [12] = assay: Cytotoxicity against human PC3 cells at 10 uM after 72 hrs by Cell Titer 96 Aqueous Non-Radioactive assay; type: functional; details: PC-3, 72 h, read-out: Inhibition; method in brief: as §3
MCF7 [13] = assay: Cytotoxicity against human MCF7 cells at 100 uM after 72 hrs by Cell Titer 96 Aqueous Non-Radioactive assay; type: functional; details: MCF7, 72 h, read-out: Inhibition; method in brief: as §3
[14] = Cytotoxicity against human […]; type: functional
OVCAR-3 = assay: Cytotoxicity against human OVCAR-3 cells; type: functional
HOP-92 = assay: Cytotoxicity against human HOP92 cells; type: functional
[15] = Cell cycle arrest in mouse tsFT210 cells assessed as accumulation at G2/M phase at 100 uM after 18 hrs by flow cytometry; type: functional, cell-based; method in brief: as §1

C=CCn1c(CC=C(C)C)c(C[C@@H]2NC(=O)[C@@H]3CCCN3C2=O)c2ccc(OC)cc21
IC50 [1]: 75 µM

COc1ccc2c(C[C@@H]3NC(=O)[C@@H]4CCCN4C3=O)cn(Cc3ccccc3)c2c1
Activity [2]: Active
IC50 [1]: 46 µM

COc1ccc2c(C[C@@H]3NC(=O)[C@@H]4CCCN4C3=O)c(Cc3ccccc3)[nH]c2c1
IC50 [1]: > 100 µM

CC(C)=CCc1[nH]c2cc(N)ccc2c1C[C@@H]1NC(=O)[C@@H]2CCCN2C1=O
IC50 [1]: > 100 µM

COc1cc2c(c(OC)c1OC)-c1ccc(OC)c(=O)cc1[C@@H](NC(C)=O)CC2 [COLCHICINE]
IC50 [3]: 44.9 µM

COc1ccc2c(C[C@@H]3NC(=O)[C@@H]4CCCN4C3=O)cn(C)c2c1
IC50 [1]: > 100 µM

COc1ccc2c(C[C@@H]3NC(=O)[C@H](Cc4ccccc4)NC3=O)c(CC=C(C)C)[nH]c2c1
IC50 [1]: 10 µM

CC(C)=CCc1[nH]c2cc([N+](=O)[O-])ccc2c1C[C@@H]1NC(=O)[C@@H]2CCCN2C1=O
IC50 [1]: > 100 µM

COc1ccc2c(C[C@H]3NC(=O)[C@@H]4CCCN4C3=O)c(CC=C(C)C)[nH]c2c1
percent cell survival at 100 µM (PC-3 [4]): > 100%
cell survival (% of vehicle control) at 100 µM [5]: > 100%
GI50 (CCRF-CEM): 11.9 µM
cell survival (% of vehicle control) at 10 µM (MCF7 [6]): > 100%
GI50 (BT-549): 9.77 µM
GI50 (LOX IMVI): 33.5 µM
percent cell survival relative to vehicle at 10 µM [7]: > 100%
GI50 (DU-145): 40 µM
GI50 (K562): 17.7 µM
GI50 (EKVX): > 50 µM
GI50 (UO-31): 27.3 µM
inhibition [8]: < 2%
GI50 (MOLT-4): 12.2 µM
GI50 (SR): 11.3 µM
GI50 (HT-29): 16.1 µM
GI50 (RPMI-8226): 7.76 µM
GI50 (IGROV-1): > 50 µM
GI50 [9]: 35 µM
GI50 (MCF7 [10]): 25.5 µM
GI50 (COLO 205): 12.4 µM
GI50 (PC-3 [11]): 21.7 µM
percent cell survival relative to vehicle control at 10 µM (PC-3 [12]): > 100%
cell survival (% of vehicle control) at 100 µM (MCF7 [13]): > 100%
GI50 [14]: 13 µM
GI50 (OVCAR-3): > 50 µM

CC(C)=CCc1[nH]c2ccccc2c1C[C@H]1NC(=O)[C@@H]2CCCN2C1=O
percent cell survival at 100 µM (PC-3 [4]): 68.5%
cell survival (% of vehicle control) at 100 µM [5]: 76.5%
GI50 (CCRF-CEM): 22.2 µM
cell survival (% of vehicle control) at 10 µM (MCF7 [6]): > 100%
GI50 (BT-549): 26.9 µM
GI50 (LOX IMVI): 17.8 µM
percent cell survival relative to vehicle at 10 µM [7]: > 100%
GI50 (DU-145): 59.5 µM
GI50 (K562): 31.8 µM
GI50 (EKVX): 20.7 µM
GI50 (UO-31): 45.7 µM
inhibition [8]: < 2%
GI50 (MOLT-4): 34.9 µM
GI50 (SR): 25.4 µM
GI50 (RPMI-8226): 18.6 µM
GI50 (IGROV-1): 32.3 µM
GI50 [9]: 55.7 µM
GI50 (MCF7 [10]): 25.9 µM
GI50 (COLO 205): 39.3 µM
GI50 (HOP-92): 2.94 µM
GI50 (PC-3 [11]): 24.8 µM
percent cell survival relative to vehicle control at 10 µM (PC-3 [12]): 97.3%
cell survival (% of vehicle control) at 100 µM (MCF7 [13]): > 100%
GI50 [14]: 49.6 µM
GI50 (OVCAR-3): 28.7 µM

CC(C)=CCc1[nH]c2cc(N=[N+]=[N-])ccc2c1C[C@@H]1NC(=O)[C@@H]2CCCN2C1=O
Activity [2]: Active
Activity [15]: Active
IC50 [1]: 60 µM

C=CCc1[nH]c2cc(OC)ccc2c1C[C@@H]1NC(=O)[C@@H]2CCCN2C1=O
Activity [2]: Active
Activity [15]: Active
IC50 [1]: 60 µM

COc1ccc2c(C[C@@H]3NC(=O)[C@@H]4CCCN4C3=O)c(CC=C(C)C)n(Cc3ccccc3)c2c1
IC50 [1]: 55 µM

CC(C)=CCc1[nH]c2cc(N=C=S)ccc2c1C[C@@H]1NC(=O)[C@@H]2CCCN2C1=O
Activity [2]: Active
Activity [15]: Active
IC50 [1]: 50 µM

COC(=O)/C=C/c1[nH]c2cc(OC)ccc2c1C[C@@H]1NC(=O)[C@@H]2CCCN2C1=O
IC50 [1]: > 100 µM

COc1ccc2c(C[C@@H]3NC(=O)[C@H](C(C)C)NC3=O)c(CC=C(C)C)[nH]c2c1
Activity [2]: Active
Activity [15]: Active
IC50 [1]: 19 µM

COc1ccc2c(C[C@@H]3NC(=O)[C@@H]4CCCN4C3=O)c(Br)[nH]c2c1
IC50 [1]: 96 µM

C=CCn1cc(C[C@@H]2NC(=O)[C@@H]3CCCN3C2=O)c2ccc(OC)cc21
Activity [2]: Active
IC50 [1]: 62 µM

COc1ccc2c(C[C@@H]3NC(=O)[C@@H]4CCCN4C3=O)c(Cl)[nH]c2c1
IC50 [1]: > 100 µM

COc1ccc2c(C[C@@H]3NC(=O)[C@H](C(C)C)NC3=O)c[nH]c2c1
IC50 [1]: > 100 µM

COc1ccc2c(C[C@@H]3NC(=O)[C@@H]4CCCN4C3=O)c[nH]c2c1
IC50 [1]: > 100 µM

COc1ccc2c(C[C@@H]3NC(=O)[C@@H]4CCCN4C3=O)cn(CC=C(C)C)c2c1
IC50 [1]: > 100 µM

CC(C)=CCc1[nH]c2ccccc2c1C[C@@H]1NC(=O)[C@@H]2CCCN2C1=O [TRYPROSTATIN B]
percent cell survival at 100 µM (PC-3 [4]): 68.9%
cell survival (% of vehicle control) at 100 µM [5]: 60.5%
GI50 (CCRF-CEM): > 100 µM
cell survival (% of vehicle control) at 10 µM (MCF7 [6]): 88.2%
GI50 (BT-549): 58.2 µM
GI50 (LOX IMVI): > 100 µM
percent cell survival relative to vehicle at 10 µM [7]: 77.6%
GI50 (DU-145): > 100 µM
GI50 (K562): 56.1 µM
GI50 (EKVX): > 100 µM
IC50 [3]: > 700 µM
GI50 (UO-31): > 100 µM
GI50 (MOLT-4): > 100 µM
GI50 (SR): 50.6 µM
GI50 (RPMI-8226): > 100 µM
GI50 (IGROV-1): > 100 µM
GI50 [9]: > 100 µM
GI50 (MCF7 [10]): > 100 µM
GI50 (COLO 205): > 100 µM
GI50 (HOP-92): 43.1 µM
GI50 (PC-3 [11]): > 100 µM
percent cell survival relative to vehicle control at 10 µM (PC-3 [12]): 95.5%
cell survival (% of vehicle control) at 100 µM (MCF7 [13]): 66.7%
GI50 [14]: > 100 µM
GI50 (OVCAR-3): > 100 µM
